Activity calls are given as the source filed them. The calls are words filed in the database; no cut-off is given here.
How the values were obtained:
[1] = target: Sodium-dependent serotonin transporter (Homo sapiens) (UniProt P31645); assay: Displacement of [3H]imipramine from recombinant human […] at 10 uM after 60 mins by scintillation counting method
[2] = target: High affinity choline transporter 1 (Homo sapiens) (UniProt Q9GZV3); assay: Displacement of [3H]hemicholinium-3 from recombinant human choline transporter at 10 uM after 60 mins by scintillation counting method
Sequence of High affinity choline transporter 1 (Homo sapiens) (Q9GZV3 whole entry): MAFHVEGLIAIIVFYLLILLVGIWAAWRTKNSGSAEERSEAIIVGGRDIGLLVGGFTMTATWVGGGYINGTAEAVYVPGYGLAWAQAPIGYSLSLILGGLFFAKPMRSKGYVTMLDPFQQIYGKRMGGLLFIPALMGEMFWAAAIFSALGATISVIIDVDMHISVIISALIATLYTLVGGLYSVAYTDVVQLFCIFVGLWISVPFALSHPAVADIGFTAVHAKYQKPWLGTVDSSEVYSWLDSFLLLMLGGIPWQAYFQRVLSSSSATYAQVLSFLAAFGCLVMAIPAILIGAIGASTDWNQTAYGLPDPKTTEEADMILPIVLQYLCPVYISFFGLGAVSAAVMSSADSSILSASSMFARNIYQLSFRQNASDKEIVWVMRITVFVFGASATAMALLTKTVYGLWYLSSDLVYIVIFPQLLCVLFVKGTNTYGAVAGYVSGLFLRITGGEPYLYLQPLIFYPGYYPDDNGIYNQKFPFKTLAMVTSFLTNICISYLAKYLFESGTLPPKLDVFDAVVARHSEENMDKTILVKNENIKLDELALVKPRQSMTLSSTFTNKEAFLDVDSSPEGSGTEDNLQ

[3] = Lipophilicity, log D of the compound at pH 7.4; assay type: physicochemical; settings: buffer
[4] = target: Sodium channel protein type 8 subunit alpha (Homo sapiens, UniProt Q9UQD0); assay: Inhibition of human Nav1.6 expressed in HEK cells by patch clamp electrophysiology method; assay type: cell-based
Sequence of Sodium channel protein type 8 subunit alpha (Q9UQD0 whole entry, the tested form may be a part): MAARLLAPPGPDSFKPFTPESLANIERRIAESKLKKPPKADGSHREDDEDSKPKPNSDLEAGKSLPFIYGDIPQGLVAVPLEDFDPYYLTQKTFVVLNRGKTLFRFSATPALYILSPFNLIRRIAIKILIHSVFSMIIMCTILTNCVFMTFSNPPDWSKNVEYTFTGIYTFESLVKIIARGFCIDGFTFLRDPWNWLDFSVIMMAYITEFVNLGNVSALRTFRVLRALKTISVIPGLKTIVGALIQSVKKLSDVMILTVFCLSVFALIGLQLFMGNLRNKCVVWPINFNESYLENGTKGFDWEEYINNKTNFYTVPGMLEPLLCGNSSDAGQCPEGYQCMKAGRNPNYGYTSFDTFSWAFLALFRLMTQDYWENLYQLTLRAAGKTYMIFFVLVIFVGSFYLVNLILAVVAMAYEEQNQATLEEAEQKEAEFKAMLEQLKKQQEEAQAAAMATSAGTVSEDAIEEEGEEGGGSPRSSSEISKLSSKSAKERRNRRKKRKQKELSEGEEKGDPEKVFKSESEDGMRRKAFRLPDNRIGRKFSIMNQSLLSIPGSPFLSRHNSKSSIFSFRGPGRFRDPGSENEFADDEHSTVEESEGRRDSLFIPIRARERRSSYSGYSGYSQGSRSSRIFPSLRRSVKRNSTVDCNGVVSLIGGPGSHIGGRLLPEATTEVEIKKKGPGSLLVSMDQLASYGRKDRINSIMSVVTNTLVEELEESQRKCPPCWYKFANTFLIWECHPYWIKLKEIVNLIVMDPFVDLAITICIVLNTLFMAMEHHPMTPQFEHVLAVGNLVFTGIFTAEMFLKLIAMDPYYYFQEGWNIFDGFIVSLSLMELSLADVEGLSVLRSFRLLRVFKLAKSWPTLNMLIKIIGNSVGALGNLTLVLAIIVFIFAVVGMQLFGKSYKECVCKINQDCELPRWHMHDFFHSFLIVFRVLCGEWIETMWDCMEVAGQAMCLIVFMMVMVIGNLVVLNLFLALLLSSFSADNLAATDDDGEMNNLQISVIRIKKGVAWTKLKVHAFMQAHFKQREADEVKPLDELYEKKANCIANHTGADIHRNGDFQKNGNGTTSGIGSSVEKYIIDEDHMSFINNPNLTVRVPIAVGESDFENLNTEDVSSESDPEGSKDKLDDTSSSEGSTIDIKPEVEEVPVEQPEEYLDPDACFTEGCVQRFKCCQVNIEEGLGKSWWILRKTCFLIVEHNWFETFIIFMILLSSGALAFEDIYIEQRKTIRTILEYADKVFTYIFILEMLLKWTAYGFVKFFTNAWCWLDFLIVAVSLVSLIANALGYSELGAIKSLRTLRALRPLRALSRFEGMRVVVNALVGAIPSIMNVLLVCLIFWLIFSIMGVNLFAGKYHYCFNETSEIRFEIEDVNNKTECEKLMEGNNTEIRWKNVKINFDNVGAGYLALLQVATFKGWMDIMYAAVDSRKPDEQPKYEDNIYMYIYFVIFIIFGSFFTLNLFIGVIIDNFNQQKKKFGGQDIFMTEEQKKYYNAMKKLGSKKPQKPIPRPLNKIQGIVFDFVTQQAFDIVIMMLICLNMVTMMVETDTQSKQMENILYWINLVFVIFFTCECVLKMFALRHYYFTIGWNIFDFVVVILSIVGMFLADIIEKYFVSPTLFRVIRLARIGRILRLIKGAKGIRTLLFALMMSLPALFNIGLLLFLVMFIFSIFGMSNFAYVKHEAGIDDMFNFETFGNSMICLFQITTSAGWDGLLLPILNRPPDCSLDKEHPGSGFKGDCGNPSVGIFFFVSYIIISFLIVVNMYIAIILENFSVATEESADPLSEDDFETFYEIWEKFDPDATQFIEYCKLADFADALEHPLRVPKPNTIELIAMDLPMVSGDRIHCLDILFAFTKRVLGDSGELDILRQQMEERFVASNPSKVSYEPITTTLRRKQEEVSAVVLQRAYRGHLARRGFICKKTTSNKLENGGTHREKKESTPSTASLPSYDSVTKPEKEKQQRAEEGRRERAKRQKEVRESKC

[5] = Terminal half-life in dog at 0.3 mg/kg, iv via infusion for 0.5 hrs; assay type: ADME, organism-based, Canis lupus familiaris; settings: in vivo, read-out: beta t1/2 (converted)
Procedure, shortened: (§1)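 Dog IV pharmacokinetics, with half-life reported as two values: α (initial phase) and β (terminal phase) of the disposition profile.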

[6] = Primary phase half-life in dog at 0.3 mg/kg, iv via infusion for 0.5 hrs; assay type: ADME, organism-based, Canis lupus familiaris; settings: in vivo, read-out: alphat1/2 (converted); procedure, shortened: as §1
[7] = Renal clearance in rat at 0.3 mg/kg, iv via infusion for 1 hr; assay type: ADME, organism-based, Kidney; settings: in vivo
[8] = Biliary clearance in rat at 0.3 mg/kg, iv via infusion for 1 hr; assay type: ADME, organism-based, Bile; settings: in vivo
[9] = Clearance in bile duct cannulated rat at 0.3 mg/kg, iv via infusion for 1 hr; assay type: ADME, organism-based; settings: in vivo
Procedure, shortened: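 Plasma clearance was taken from a study in bile duct cannulated rats.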

[10] = Clearance in rat blood at 0.3 mg/kg, iv via infusion for 1 hr; assay type: ADME, organism-based; settings: whole blood
Procedure, shortened: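 Blood clearance was calculated from the measured plasma clearance and the measured blood:plasma ratio.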

[11] = Volume of distribution at steady state in iv dosed mouse; assay type: ADME, organism-based; settings: in vivo, read-out: Vdss
[12] = Unbound clearance in iv dosed mouse plasma; assay type: ADME, organism-based; settings: in vivo
[13] = Clearance in iv dosed mouse plasma; assay type: ADME, organism-based
Cytochrome P450 2C19 = Cytochrome P450 2C19 (Homo sapiens, UniProt P33261); assay: Inhibition of CYP2C19 (unknown origin); assay type: ADME
[14] = Protein binding in dog plasma assessed as fraction unbound; assay type: ADME, cell-free, Canis lupus familiaris
[15] = Intrinsic clearance in rat hepatocytes assessed per million cells; assay type: ADME, cell-based, Hepatocyte; settings: read-out: CLH
[16] = Intrinsic clearance in dog liver microsomes; assay type: ADME, Canis lupus familiaris, microsome; settings: read-out: CLH
[17] = target: Beta-1 adrenergic receptor (Homo sapiens) (UniProt P08588); assay: Agonist activity at recombinant human beta1 receptor expressed in HEK293 cells assessed as increase in cAMP accumulation at 10 uM after 30 mins by HTRF assay relative to control; assay type: functional, cell-based
[18] = target: D(2) dopamine receptor (Homo sapiens) (UniProt P14416); assay: Agonist activity at recombinant human D2S receptor expressed in HEK293 cells assessed as effect on impedance at 10 uM by cellular dielectric spectroscopic method relative to control; assay type: cell-based
[19] = target: Histamine H2 receptor (Homo sapiens) (UniProt P25021); assay: Agonist activity at recombinant human H2 receptor expressed in CHOK1 cells assessed as increase in cAMP accumulation at 10 uM measured after 30 mins by HTRF assay relative to control; assay type: functional, cell-based
Sequence of Histamine H2 receptor (Homo sapiens) (P25021 whole entry): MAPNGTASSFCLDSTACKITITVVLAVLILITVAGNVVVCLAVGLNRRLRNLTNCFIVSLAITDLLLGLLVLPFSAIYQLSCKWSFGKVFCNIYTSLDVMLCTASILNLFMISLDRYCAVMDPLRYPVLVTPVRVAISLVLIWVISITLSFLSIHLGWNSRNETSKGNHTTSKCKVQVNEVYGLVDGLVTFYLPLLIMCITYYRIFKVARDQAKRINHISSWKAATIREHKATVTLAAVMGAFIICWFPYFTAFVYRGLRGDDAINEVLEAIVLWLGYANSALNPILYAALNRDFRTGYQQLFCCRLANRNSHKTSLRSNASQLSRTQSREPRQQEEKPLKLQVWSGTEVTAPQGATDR

[20] = target: 5-hydroxytryptamine receptor 1B (Homo sapiens, UniProt P28222); assay: Agonist activity at human 5-HT1B receptor expressed in HeLa cells assessed as increase in cAMP accumulation at 10 uM measured after 20 mins by HTRF method relative to control; assay type: functional, cell-based
[21] = target: 5-hydroxytryptamine receptor 2B (Homo sapiens) (UniProt P41595); assay: Agonist activity at human 5-HT2B receptor expressed in CHOK1 cells assessed as increase in IP1 accumulation at 10 uM measured after 30 mins by HTRF method relative to control; assay type: functional, cell-based
Sequence of 5-hydroxytryptamine receptor 2B (Homo sapiens) (P41595 whole entry): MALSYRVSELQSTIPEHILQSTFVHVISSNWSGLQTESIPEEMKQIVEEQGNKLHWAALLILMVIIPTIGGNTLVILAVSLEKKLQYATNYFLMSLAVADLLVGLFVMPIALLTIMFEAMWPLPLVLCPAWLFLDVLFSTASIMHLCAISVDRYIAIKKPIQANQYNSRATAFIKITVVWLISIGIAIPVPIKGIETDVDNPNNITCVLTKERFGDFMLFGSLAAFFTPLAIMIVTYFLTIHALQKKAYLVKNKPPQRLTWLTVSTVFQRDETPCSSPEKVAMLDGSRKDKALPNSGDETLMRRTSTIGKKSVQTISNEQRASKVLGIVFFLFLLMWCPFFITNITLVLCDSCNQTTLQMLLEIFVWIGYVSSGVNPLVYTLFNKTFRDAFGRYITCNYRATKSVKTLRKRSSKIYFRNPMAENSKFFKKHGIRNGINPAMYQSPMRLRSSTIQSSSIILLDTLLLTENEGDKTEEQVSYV

[22] = target: Type-1 angiotensin II receptor (Homo sapiens) (UniProt P30556); assay: Antagonist activity at recombinant human AT1 receptor expressed in HEK293 cells assessed as inhibition of angiotensin2-induced calcium flux at 10 uM by spectrophotometric method relative to control; assay type: functional, cell-based
Homo sapiens = species: Homo sapiens; assay: Inhibition of neuronal type nAChR (unknown origin) at 10 uM by radioligand binding assay relative to control
[23] = target: Acetylcholinesterase (Homo sapiens) (UniProt P22303); assay: Inhibition of recombinant human AChE at 10 uM using acetylthiocholine as substrate measured after 30 mins by spectrophotometric method relative to control
[24] = target: Prostaglandin G/H synthase 2 (Homo sapiens) (UniProt P35354); assay: Inhibition of recombinant human COX2 at 10 uM using arachidonic acid as substrate measured after 5 mins by fluorescence assay
Sequence of Prostaglandin G/H synthase 2 (Homo sapiens) (P35354 whole entry): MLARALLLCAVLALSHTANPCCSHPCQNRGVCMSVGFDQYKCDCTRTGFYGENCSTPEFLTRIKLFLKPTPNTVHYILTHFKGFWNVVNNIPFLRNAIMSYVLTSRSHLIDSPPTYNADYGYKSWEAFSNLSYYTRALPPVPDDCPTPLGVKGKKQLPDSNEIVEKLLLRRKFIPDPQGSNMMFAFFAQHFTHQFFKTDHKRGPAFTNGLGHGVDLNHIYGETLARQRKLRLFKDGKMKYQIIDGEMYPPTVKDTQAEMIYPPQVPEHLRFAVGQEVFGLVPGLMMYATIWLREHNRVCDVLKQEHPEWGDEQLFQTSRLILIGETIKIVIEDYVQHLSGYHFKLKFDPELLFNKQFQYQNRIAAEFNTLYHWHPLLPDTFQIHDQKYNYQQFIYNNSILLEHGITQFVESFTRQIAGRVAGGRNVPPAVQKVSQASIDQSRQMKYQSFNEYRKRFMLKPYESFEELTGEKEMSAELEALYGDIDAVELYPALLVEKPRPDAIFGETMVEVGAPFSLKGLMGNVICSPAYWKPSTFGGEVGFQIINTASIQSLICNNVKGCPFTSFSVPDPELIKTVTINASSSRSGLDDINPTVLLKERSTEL

[25] = target: Androgen receptor (Homo sapiens) (UniProt P10275); assay: Displacement of [3H]methyltrienolone from human androgen receptor at 10 uM after 1440 mins by scintillation counting method
[26] = target: T1, Alpha-1A adrenergic receptor (Homo sapiens) (UniProt P35348); assay: Displacement of [3H]prazosin from recombinant human alpha1a receptor at 10 uM after 60 mins by scintillation counting method
T1 sequence (whole entry): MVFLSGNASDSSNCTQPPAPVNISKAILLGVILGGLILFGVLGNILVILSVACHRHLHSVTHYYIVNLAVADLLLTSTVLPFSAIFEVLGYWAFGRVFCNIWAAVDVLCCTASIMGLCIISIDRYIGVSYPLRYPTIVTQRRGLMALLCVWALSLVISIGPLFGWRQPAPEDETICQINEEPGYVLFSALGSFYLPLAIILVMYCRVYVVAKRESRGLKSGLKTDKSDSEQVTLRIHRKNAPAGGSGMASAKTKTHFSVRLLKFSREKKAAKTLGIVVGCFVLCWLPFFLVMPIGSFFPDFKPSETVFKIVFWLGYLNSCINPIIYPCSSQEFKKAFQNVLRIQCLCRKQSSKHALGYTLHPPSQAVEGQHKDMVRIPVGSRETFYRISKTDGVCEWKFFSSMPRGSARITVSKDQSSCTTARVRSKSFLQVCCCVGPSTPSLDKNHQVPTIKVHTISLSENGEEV

[27] = target: Mu-type opioid receptor (Homo sapiens) (UniProt P35372); assay: Displacement of [3H]DAMGO from recombinant human MOR at 10 uM after 120 mins by scintillation counting method
[28] = Displacement of [3H]diltiazem from L-type calcium channel diltiazem binding site in rat brain after 120 mins by scintillation counting method
[29] = target: High affinity choline transporter 1 (Homo sapiens, UniProt Q9GZV3); assay: Displacement of [3H]hemicholinium-3 from recombinant human choline transporter after 60 mins by scintillation counting method
Sequence of High affinity choline transporter 1 (Q9GZV3 whole entry): as the sequence (Q9GZV3 whole entry) above

[30] = target: Prostaglandin G/H synthase 2 (Homo sapiens, UniProt P35354); assay: Inhibition of recombinant human COX2 using arachidonic acid as substrate measured after 5 mins by fluorescence assay
Sequence of Prostaglandin G/H synthase 2 (P35354 whole entry): as the sequence (P35354 whole entry) above

[31] = Protein binding in rat plasma assessed as fraction unbound at 2 uM; assay type: ADME, cell-free
[32] = Protein binding in non-human primate plasma assessed as fraction unbound at 2 uM; assay type: ADME, cell-free, Macaca mulatta; settings: rhesus monkey
Mus musculus = assay: Analgesic activity in mouse assessed as inhibition of formalin-induced pain at 0.28 to 5.4 mg/kg, iv pretreated for 90 mins followed by formalin addition measured up to 40 mins; assay type: functional, organism-based
[33] = Cytotoxicity against human THLE cells; assay type: cell-based

Sequence of Sodium-dependent serotonin transporter (Homo sapiens) (P31645 whole entry, looked up): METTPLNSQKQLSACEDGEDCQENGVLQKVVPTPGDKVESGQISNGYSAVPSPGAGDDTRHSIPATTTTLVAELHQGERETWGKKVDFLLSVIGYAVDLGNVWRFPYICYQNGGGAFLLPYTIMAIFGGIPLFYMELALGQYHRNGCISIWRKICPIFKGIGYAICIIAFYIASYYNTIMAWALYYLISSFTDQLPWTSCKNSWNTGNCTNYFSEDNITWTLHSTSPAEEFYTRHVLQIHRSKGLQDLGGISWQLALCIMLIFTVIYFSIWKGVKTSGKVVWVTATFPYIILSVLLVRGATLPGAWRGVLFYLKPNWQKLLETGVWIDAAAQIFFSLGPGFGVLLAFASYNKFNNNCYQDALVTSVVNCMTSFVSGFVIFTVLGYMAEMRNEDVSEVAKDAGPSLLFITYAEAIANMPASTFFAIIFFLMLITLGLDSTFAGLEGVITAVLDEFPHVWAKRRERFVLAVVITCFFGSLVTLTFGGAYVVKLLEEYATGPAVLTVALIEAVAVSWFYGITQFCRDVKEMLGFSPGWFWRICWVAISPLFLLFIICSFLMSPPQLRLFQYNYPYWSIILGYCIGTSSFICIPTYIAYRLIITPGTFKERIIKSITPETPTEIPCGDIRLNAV

## N#Cc1cc(S(=O)(=O)Nc2ncns2)ccc1Oc1ccc(-c2cccc(C(F)(F)F)c2)cc1-c1ccnc(CNCCC2CCNCC2)c1
[1]
  inhibition: 40%
[2]
  inhibition: 99%
[3]
  logD: 2.37 to 2.4
[4]
  IC50: 5.46 to 5.8 nM
[5]
  half-life: 5.9 h
[6]
  half-life: 3.42 min
[7]
  CL renal at 1 h: 0.0322 mL/min/kg
[8]
  CL: 44 mL/min/kg
[9]
  clearance: 59.8 mL/min/kg
[10]
  clearance: 178 mL/min/kg
[11]
  Vd: 0.54 L/kg
[12]
  CL free: 12989 mL/min/kg
[13]
  clearance: 36.5 mL/min/kg
Cytochrome P450 2C19
  IC50: 1320 nM
[14]
  fraction unbound: 0.00374
[15]
  hepatocyte CLint: < 6 µL/min/1e6 cells
[16]
  microsomal CLint: < 18.1 µL/min/mg
[17]
  Activity: -4%
[18]
  Activity: -2%
[19]
  Activity: -4%
[20]
  Activity: 141%
[21]
  Activity: 1%
[22]
  inhibition: -2%
Homo sapiens
  inhibition: 34%
[23]
  inhibition: 15%
[24]
  inhibition: 85%
[25]
  inhibition: 27%
[26]
  inhibition: -4%
[27]
  inhibition: 46%
[28]
  IC50: 5300 nM
  Ki: 4120 nM
[29]
  IC50: 120 nM
  Ki: 68 nM
[30]
  IC50: 3650 nM
[31]
  fraction unbound at 2 µM: 0.002
[32]
  fraction unbound at 2 µM: 0.001
Mus musculus
  inhibition: inactive
[33]
  IC50: 108000 nM
